Measured values: ChEMBL document CHEMBL1141332, “Cytotoxic metabolites from an Indonesian sponge Lendenfeldia sp” (J Nat Prod, 2007)

Experiments:
[1] = test system: T47D; experiment: Cytotoxicity against human T47D cells; type: functional; conditions: for TGI: read-out: Log TGI (converted)
[2] = test system: MDA-MB-231; experiment: Cytotoxicity against human MDA-MB-231 cells; type: functional; conditions: for TGI: read-out: Log TGI (converted)
[3] = test system: HOP-62; experiment: Cytotoxicity against human HOP62 cells; type: functional; conditions: for CC50: read-out: Log LC50 (the source's name) (converted); for TGI: read-out: Log TGI (converted)
[4] = test system: SR; experiment: Cytotoxicity against human SR cells; type: functional; conditions: for CC50: read-out: Log LC50 (the source's name) (converted); for TGI: read-out: Log TGI (converted)
[5] = test system: OVCAR-8; experiment: Cytotoxicity against human OVCAR8 cells; type: functional; conditions: for TGI: read-out: Log TGI (converted); for CC50: read-out: Log LC50 (the source's name) (converted)
[6] = test system: U-251; experiment: Cytotoxicity against human U251cells; type: functional; conditions: for CC50: read-out: Log LC50 (the source's name) (converted); for TGI: read-out: Log TGI (converted)
[7] = test system: CCRF-CEM; experiment: Cytotoxicity against human CCRF-CEM cells; type: functional; conditions: for TGI: read-out: Log TGI (converted)
[8] = test system: HCT-15; experiment: Cytotoxicity against human HCT15 cells; type: functional; conditions: for CC50: read-out: Log LC50 (the source's name) (converted); for TGI: read-out: Log TGI (converted)
[9] = test system: NCI-H522; experiment: Cytotoxicity against human NCI-H522 cells; type: functional; conditions: for CC50: read-out: Log LC50 (the source's name) (converted); for TGI: read-out: Log TGI (converted)
[10] = test system: A498; experiment: Cytotoxicity against human A498 cells; type: functional; conditions: for TGI: read-out: Log TGI (converted)
[11] = test system: SF-268; experiment: Cytotoxicity against human SF268 cells; type: functional; conditions: for CC50: read-out: Log LC50 (the source's name) (converted); for TGI: read-out: Log TGI (converted)
[12] = test system: SW-620; experiment: Cytotoxicity against human SW620 cells; type: functional; conditions: for CC50: read-out: Log LC50 (the source's name) (converted); for TGI: read-out: Log TGI (converted)
[13] = test system: SF-295; experiment: Cytotoxicity against human SF295 cells; type: functional; conditions: for CC50: read-out: Log LC50 (the source's name) (converted); for TGI: read-out: Log TGI (converted)
[14] = target: T1, Hypoxia inducible factors; HIF-1-alpha, HIF-2-alpha (Homo sapiens, UniProt Q16665+Q99814); experiment: Inhibition of 1, 10-phenanthroline-induced HIF1 activity in human T47D cells by cell based reporter assay
Summary of the method: (§1)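 T47D cells grown in DMEM/F12 with glutamine, 10% FCS and penicillin/streptomycin at 37 °C under 5% CO2, then transiently transfected with the pHRE-TK-Luc reporter. Compounds from DMSO stocks were tested at half-log concentrations for 16 h, with luciferase read-out. IC50 was taken from curve fits of triplicate experiments.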

[15] = test system: T47D; experiment: Cell viability of human T47D cells under hypoxic condition after 16 hrs; type: functional, cell-based
[16] = test system: MDA-MB-231; experiment: Inhibition of human MDA-MB-231 cells assessed as cell viability under normoxic condition after 48 hrs; type: functional, cell-based; conditions: MDA-MB-231, 48 h
Summary of the method: (§2)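 Neutral Red proliferation/viability assay on T47D or MDA-MB-231 cells kept in DMEM/F12 with 10% FCS at 37 °C under 5% CO2, with 48 h compound exposure. Read-out was OD540, and % inhibition = 1 − OD540(treated)/OD540(control). IC50 was derived from the concentration–response data.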

[17] = test system: T47D; experiment: Inhibition of human T47D cells assessed as cell viability under hypoxic condition after 48 hrs; type: functional, cell-based; summary of the method: as §2
[18] = test system: MDA-MB-231; experiment: Inhibition of human MDA-MB-231 cells assessed as cell viability under hypoxic condition after 48 hrs; type: functional, cell-based; conditions: MDA-MB-231, 48 h; summary of the method: as §2
[19] = test system: CAKI-1; experiment: Cytotoxicity against human CAKI1 cells; type: functional; conditions: for TGI: read-out: Log TGI (converted)
[20] = test system: T47D; experiment: Inhibition of human T47D cells assessed as cell viability under normoxic condition after 48 hrs; type: functional, cell-based; summary of the method: as §2
[21] = target: T1, Hypoxia inducible factors; HIF-1-alpha, HIF-2-alpha; experiment: Inhibition of HIF1 activity in human T47D cells by cell based reporter assay; summary of the method: as §1

CC(=O)O[C@H]1C[C@H]2[C@@](C)(CC[C@H]3C(C)(C)CCC[C@@]32CO)[C@@H]2CC=C(C(C)=O)[C@H](C=O)[C@@]12C
GI50 [1]: 1020 nM | LC50 [1]: 8.91 µM | TGI [1]: 3.02 µM | GI50 [2]: 891 nM | LC50 [2]: 4.57 µM | TGI [2]: 2.09 µM | GI50 [3]: 295 nM | CC50 [3]: 2.45 µM | TGI [3]: 724 nM | GI50 [4]: 288 nM | CC50 [4]: 3.72 µM | TGI [4]: 759 nM | GI50 [5]: 263 nM | TGI [5]: 0.692 µM | GI50 [6]: 347 nM | CC50 [6]: 3.47 µM | TGI [6]: 1200 nM | GI50 [7]: 347 nM | LC50 [7]: 4.47 µM | TGI [7]: 1170 nM | GI50 [8]: 224 nM | CC50 [8]: 1.23 µM | TGI [8]: 490 nM | GI50 [9]: 1050 nM | CC50 [9]: 6.46 µM | TGI [9]: 2.57 µM | GI50 [10]: 1480 nM | LC50 [10]: 5.89 µM | TGI [10]: 2.95 µM | GI50 [11]: 447 nM | CC50 [11]: 6.17 µM | TGI [11]: 1.86 µM | GI50 [12]: 162 nM | CC50 [12]: 676 nM | TGI [12]: 331 nM | GI50 [13]: 479 nM | CC50 [13]: 4.27 µM | TGI [13]: 1.74 µM

CC(=O)C1=CC[C@H]2[C@]3(C)CC[C@H]4C(C)(C)CCC[C@]4(C(=O)O)[C@H]3CC(=O)[C@]2(C)[C@H]1C=O
GI50 [1]: 1170 nM | LC50 [1]: 85.1 µM | TGI [1]: 6.61 µM | IC50 [14]: 0.5 µM | GI50 [2]: 1660 nM | LC50 [2]: 6.31 µM | TGI [2]: 3.24 µM | GI50 [3]: 1350 nM | CC50 [3]: 5.75 µM | TGI [3]: 2750 nM | GI50 [4]: 457 nM | CC50 [4]: 6.76 µM | TGI [4]: 1860 nM | IC50 [15]: 3.3 µM | GI50 [5]: 1320 nM | CC50 [5]: > 100 µM | TGI [5]: 3.63 µM | IC50 [16]: 1.4 µM | GI50 [6]: 1230 nM | CC50 [6]: 5.01 µM | TGI [6]: 2450 nM | IC50 [17]: 1.9 µM | IC50 [18]: 1.5 µM | GI50 [8]: 759 nM | CC50 [8]: 5.25 µM | TGI [8]: 2140 nM | GI50 [9]: 1740 nM | CC50 [9]: 11.2 µM | TGI [9]: 4.17 µM | GI50 [19]: 0.646 µM | LC50 [19]: 12.9 µM | TGI [19]: 2.45 µM | GI50 [10]: 1120 nM | LC50 [10]: 15.8 µM | TGI [10]: 3.63 µM | GI50 [11]: 1200 nM | CC50 [11]: 7.24 µM | TGI [11]: 2.95 µM | IC50 [20]: 1.4 µM | GI50 [12]: 324 nM | CC50 [12]: 3390 nM | TGI [12]: 1120 nM | IC50 [21]: 0.64 µM | GI50 [13]: 1450 nM | CC50 [13]: 6.92 µM | TGI [13]: 3.16 µM

CC1OC(=O)[C@H]2[C@H]1[C@@H](O)C[C@H]1[C@]3(C)CC[C@H]4C(C)(C)CCC[C@]4(C)[C@H]3C[C@@H](O)[C@]21C (some centres not stated)
GI50 [1]: 24500 nM | LC50 [1]: > 100 µM | TGI [1]: 63.1 µM | IC50 [14]: 2.4 µM | GI50 [2]: 19100 nM | LC50 [2]: 87.1 µM | TGI [2]: 40.7 µM | GI50 [3]: 15100 nM | CC50 [3]: 55 µM | TGI [3]: 28800 nM | GI50 [4]: 8510 nM | CC50 [4]: > 100 µM | TGI [4]: 35500 nM | IC50 [15]: 6.7 µM | GI50 [5]: 25100 nM | CC50 [5]: > 100 µM | TGI [5]: 63.1 µM | IC50 [16]: 4.9 µM | GI50 [6]: 17000 nM | CC50 [6]: 61.7 µM | TGI [6]: 32400 nM | IC50 [17]: 5.3 µM | IC50 [18]: 5.4 µM | GI50 [8]: 16200 nM | CC50 [8]: 60.3 µM | TGI [8]: 31600 nM | GI50 [9]: 19500 nM | CC50 [9]: 77.6 µM | TGI [9]: 38.9 µM | GI50 [19]: 30.9 µM | LC50 [19]: > 100 µM | TGI [19]: 56.2 µM | GI50 [10]: 18600 nM | LC50 [10]: 72.4 µM | TGI [10]: 37.2 µM | GI50 [11]: 22400 nM | CC50 [11]: > 100 µM | TGI [11]: 49 µM | IC50 [20]: 4.7 µM | GI50 [12]: 12000 nM | CC50 [12]: 52500 nM | TGI [12]: 25100 nM | IC50 [21]: 3.5 µM | GI50 [13]: 19500 nM | CC50 [13]: > 100 µM | TGI [13]: 50.1 µM

CC(=O)O[C@@H]1C[C@H]2[C@]3(C)CC[C@H]4C(C)(C)CCC[C@]4(C)[C@H]3C[C@H](O)[C@]2(C)[C@@H](C=O)[C@@H]1C(C)=O [SCALARHERBACIN A]
GI50 [1]: 832 nM | LC50 [1]: 25.1 µM | TGI [1]: 3.55 µM | GI50 [2]: 1480 nM | TGI [2]: 2.88 µM | GI50 [3]: 1070 nM | CC50 [3]: 4.79 µM | TGI [3]: 2240 nM | GI50 [4]: 282 nM | TGI [4]: 1150 nM | GI50 [5]: 676 nM | CC50 [5]: 57.5 µM | TGI [5]: 3.89 µM | GI50 [6]: 589 nM | CC50 [6]: 4.27 µM | TGI [6]: 1780 nM | GI50 [7]: 676 nM | LC50 [7]: 6.46 µM | TGI [7]: 2240 nM | GI50 [8]: 759 nM | CC50 [8]: 4.79 µM | TGI [8]: 2040 nM | GI50 [9]: 1860 nM | CC50 [9]: 7.59 µM | TGI [9]: 3.72 µM | GI50 [10]: 1820 nM | LC50 [10]: 6.76 µM | TGI [10]: 3.47 µM | GI50 [11]: 1450 nM | CC50 [11]: 7.41 µM | TGI [11]: 3.24 µM | GI50 [12]: 214 nM | CC50 [12]: 1070 nM | TGI [12]: 468 nM | GI50 [13]: 1450 nM | CC50 [13]: 6.17 µM | TGI [13]: 3.02 µM
